According to ChEMBL document CHEMBL1141492, “Potent, exceptionally selective, orally bioavailable inhibitors of TNF-alpha Converting Enzyme (TACE): novel 2-substituted-1H-benzo[d]imidazol-1-yl)methyl)benzamide P1' substituents” (Bioorg Med Chem Lett, 2008):

Legend:
Blood = test: Reduction of LPS-induced TNFalpha in human whole blood; type: functional, tissue-based
Method in brief: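 LPS-induced TNF-α production in human whole blood; suppression of TNF-α measured.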

Stromelysin-2 = Stromelysin-2 (Homo sapiens, UniProt P09238); test: Inhibition of MMP10
Chain of Stromelysin-2 (P09238 whole entry): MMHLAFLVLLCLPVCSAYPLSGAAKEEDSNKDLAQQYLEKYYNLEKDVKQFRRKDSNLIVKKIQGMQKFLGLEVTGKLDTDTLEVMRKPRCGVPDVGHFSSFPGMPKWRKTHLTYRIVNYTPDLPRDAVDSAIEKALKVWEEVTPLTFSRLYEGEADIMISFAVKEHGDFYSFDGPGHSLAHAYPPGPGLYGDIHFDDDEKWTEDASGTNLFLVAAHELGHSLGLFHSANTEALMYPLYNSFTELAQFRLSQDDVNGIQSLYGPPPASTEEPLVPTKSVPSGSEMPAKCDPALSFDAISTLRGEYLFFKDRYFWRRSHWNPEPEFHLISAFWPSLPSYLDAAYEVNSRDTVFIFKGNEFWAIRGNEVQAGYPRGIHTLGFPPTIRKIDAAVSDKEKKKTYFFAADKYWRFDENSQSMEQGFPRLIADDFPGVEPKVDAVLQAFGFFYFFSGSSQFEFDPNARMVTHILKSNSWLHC
Method in brief: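 MMP Ki values come from a single determination.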

[1] = Protein binding in rat serum; type: ADME, cell-free
[2] = Half life in Sprague-Dawley rat at 8.0 mg/kg, po; type: ADME, organism-based; set-up: dose 8 mg/kg, route oral; details: in vivo
Method in brief: (§1)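 Discrete or cassette (n-in-1) dosing, given intravenously and orally. Sprague–Dawley rats received 5.0 mg/kg iv and 8.0 mg/kg po; beagle dogs received 2.0 mg/kg iv and 8.0 mg/kg po. Three animals per dosing group; averaged values reported. AUC is reported in nM h.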

[3] = Half life in Beagle dog at 8.0 mg/kg, po; details: in vivo
Mus musculus = test: Reduction of LPS-induced TNFalpha level in orally dosed mouse after 1 hr; type: functional; details: po
Method in brief: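 Mouse LPS endotoxemia model. LPS and test compound in vehicle were given together by oral gavage at t = 0 h, across several doses. Mice were euthanized 1 h post dose, blood was taken by cardiac puncture, and plasma TNF-α was measured. ED50 was calculated from the dose response.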

[4] = Oral bioavailability in Beagle dog at 8.0 mg/kg, po; details: in vivo
[5] = Apparent permeability across human Caco-2 cells; type: ADME, cell-based
Method in brief: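 Apparent permeability measured across Caco-2 cell monolayers in the apical-to-basolateral (A→B) direction.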

[6] = Oral bioavailability in Sprague-Dawley rat at 8.0 mg/kg; type: ADME, organism-based; details: in vivo; method in brief: as §1
[7] = Half life in Sprague-Dawley rat at 5.0 mg/kg, iv; type: ADME, organism-based; set-up: dose 5 mg/kg, route intravenous; details: in vivo; method in brief: as §1
[8] = AUC in Sprague-Dawley rat at 5.0 mg/kg, iv; type: ADME, organism-based; set-up: dose 5 mg/kg, route intravenous; details: plasma; method in brief: as §1
[9] = Volume of distribution at steady state in Sprague-Dawley rat at 5.0 mg/kg, iv; type: ADME, organism-based; set-up: dose 5 mg/kg, route intravenous; details: in vivo, read-out: Vdss; method in brief: as §1
[10] = Clearance in Sprague-Dawley rat at 5.0 mg/kg, iv; type: ADME, organism-based; set-up: dose 5 mg/kg, route intravenous; details: in vivo; method in brief: as §1
[11] = Tmax in Beagle dog at 8.0 mg/kg, po; details: in vivo
[12] = AUC in Sprague-Dawley rat at 8.0 mg/kg, po; type: ADME, organism-based; set-up: dose 8 mg/kg, route oral; details: plasma; method in brief: as §1
[13] = Volume of distribution at steady state in Beagle dog at 2.0 mg/kg, iv; type: ADME, organism-based, Canis lupus familiaris; set-up: dose 2 mg/kg, route intravenous; details: in vivo, read-out: Vdss; method in brief: as §1
[14] = AUC in Beagle dog at 8.0 mg/kg, po; details: plasma
[15] = Protein binding in human serum; type: ADME, cell-free
[16] = Tmax in Sprague-Dawley rat at 8.0 mg/kg, po; type: ADME, organism-based; set-up: dose 8 mg/kg, route oral; details: in vivo; method in brief: as §1
[17] = Clearance in Beagle dog at 2.0 mg/kg, iv; type: ADME, organism-based, Canis lupus familiaris; set-up: dose 2 mg/kg, route intravenous; details: in vivo; method in brief: as §1
[18] = Protein binding in dog serum; type: ADME, cell-free, Canis lupus familiaris
[19] = AUC in Beagle dog at 2.0 mg/kg, iv; type: ADME, organism-based, Canis lupus familiaris; set-up: dose 2 mg/kg, route intravenous; details: plasma; method in brief: as §1
[20] = Half life in Beagle dog at 2.0 mg/kg, iv; type: ADME, organism-based, Canis lupus familiaris; set-up: dose 2 mg/kg, route intravenous; details: in vivo; method in brief: as §1
[21] = molecular target: T1, A disintegrin and metalloproteinase with thrombospondin motifs 5 (Homo sapiens, UniProt Q9UNA0); test: Inhibition of ADAMTS5
T1 sequence (Q9UNA0 whole entry): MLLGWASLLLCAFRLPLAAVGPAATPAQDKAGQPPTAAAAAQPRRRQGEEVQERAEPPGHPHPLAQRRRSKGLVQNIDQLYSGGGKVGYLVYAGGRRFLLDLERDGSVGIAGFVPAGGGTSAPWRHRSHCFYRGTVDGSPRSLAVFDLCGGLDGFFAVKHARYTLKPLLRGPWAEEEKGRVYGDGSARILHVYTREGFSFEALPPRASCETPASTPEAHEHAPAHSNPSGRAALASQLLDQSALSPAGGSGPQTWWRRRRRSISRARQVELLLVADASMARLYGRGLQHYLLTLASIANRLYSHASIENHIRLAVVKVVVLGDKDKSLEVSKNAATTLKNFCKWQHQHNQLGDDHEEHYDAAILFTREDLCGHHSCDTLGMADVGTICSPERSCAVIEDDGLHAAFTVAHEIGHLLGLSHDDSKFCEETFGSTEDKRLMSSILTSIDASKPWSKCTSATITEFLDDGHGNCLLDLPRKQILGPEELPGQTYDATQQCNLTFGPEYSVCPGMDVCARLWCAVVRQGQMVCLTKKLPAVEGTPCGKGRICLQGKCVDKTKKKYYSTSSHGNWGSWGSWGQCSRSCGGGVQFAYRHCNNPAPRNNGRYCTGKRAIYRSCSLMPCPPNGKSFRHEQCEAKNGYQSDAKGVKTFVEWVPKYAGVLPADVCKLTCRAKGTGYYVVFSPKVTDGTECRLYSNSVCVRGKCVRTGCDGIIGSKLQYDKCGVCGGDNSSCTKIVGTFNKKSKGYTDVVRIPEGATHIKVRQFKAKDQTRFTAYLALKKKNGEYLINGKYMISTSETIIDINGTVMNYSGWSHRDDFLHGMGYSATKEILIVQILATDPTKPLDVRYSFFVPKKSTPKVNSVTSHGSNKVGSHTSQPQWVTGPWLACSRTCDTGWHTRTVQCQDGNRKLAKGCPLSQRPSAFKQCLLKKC

IC50 (Blood): 0.232 µM
IC50 (Stromelysin-2): > 10 µM
fraction unbound [1]: 0.2
half-life [2]: 2.4 h
half-life [3]: 4.8 h
bioavailability [4]: 99%
Papp [5]: 0.7 ×10⁻⁶ cm/s
bioavailability [6]: 53%
half-life [7]: 3.5 h
AUC [8]: 6.85 µM·h
Vd [9]: 1.5 L/kg
clearance [10]: 26.7 mL/min/kg
Tmax [11]: 0.5 h
AUC [12]: 5.84 µM·h
Vd [13]: 1 L/kg
AUC [14]: 39.5 µM·h
fraction unbound [15]: 0.21
Tmax [16]: 0.3 h
clearance [17]: 10 mL/min/kg
fraction unbound [18]: 0.2
AUC [19]: 9.97 µM·h
half-life [20]: 4.2 h
Ki [21]: 1 µM
Compound: O=C(N[C@@H]1CCOC[C@@H]1C(=O)NO)c1ccc(Cn2c(C(F)(F)F)nc3ccccc32)cc1
ED50 (Mus musculus): 1.9 mg/kg
